Source: article PMC4521672 (OncoTargets and therapy, 2015)
Several values for one entry are separate records, joined by “and”; a condition that tells them apart may be missing. Identical values can stand only once.

Key:
C6 glioma tumor = experiment: In vivo PET imaging of C6 glioma-bearing rat; design: species or system Sprague–Dawley rats; conditions: dynamic PET 0-60 minutes post-injection, intravenous
Summary of the method: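 Male Sprague–Dawley rats (8 weeks) stereotactically inoculated in the right hemisphere with 1.0×10^5 C6 cells. Tumours grew 2 weeks to 3–5 mm, with loci confirmed by MRI. Rats were anaesthetised with isoflurane in 200 mL/min oxygen and fitted with venous and arterial catheters. Imaged on a microPET R4 scanner; one tumour-bearing and one healthy rat were scanned.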

GSTP1 (GST-π) = GSTP1 (GST-π) (Homo sapiens, UniProt P09211); experiment: GST activity assay; type: biochemical; conditions: read-out: IC50 for inhibition of formation of the CDNB-GSH conjugate in the presence of GST-π; GSTP1 5 μg/mL, pH 6.8, absorption at 355 nm
GSTA1 (GST-α) = target: T1, GSTA1 (GST-α) (Homo sapiens, UniProt P08263); experiment: GST activity assay; type: biochemical; conditions: read-out: IC50 for inhibition of formation of the CDNB-GSH conjugate in the presence of GST-α; GSTA1 5 μg/mL, pH 6.8, absorption at 355 nm
T1 sequence (P08263 1-222): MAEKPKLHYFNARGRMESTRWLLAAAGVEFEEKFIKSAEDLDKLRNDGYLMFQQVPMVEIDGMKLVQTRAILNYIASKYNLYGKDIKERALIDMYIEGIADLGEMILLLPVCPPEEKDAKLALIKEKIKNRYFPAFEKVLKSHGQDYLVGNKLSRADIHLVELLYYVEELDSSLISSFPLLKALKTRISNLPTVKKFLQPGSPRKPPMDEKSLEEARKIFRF
Summary of the method: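 Recombinant human GSTA1 at 5 μg/mL in 0.1 M sodium phosphate, pH 6.8. GSH and CDNB were added from 2.5 mM and 7.5 mM stocks. Test compound was made as a 10 mM ethanol stock, then serially diluted to 10^-2–100 μM to compete with CDNB for conjugation to GSH. After 1–5 min, absorbance read at 355 nm, minus non-enzymatic conjugation. Triplicate runs; IC50 taken from dose–response curves.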

Compound | Accumulation in C6 glioma tumor loci (PET) (C6 glioma tumor) | IC50 (GSTP1 (GST-π)) | IC50 (GSTA1 (GST-α))
Cc1cn([C@H]2C[C@H]([18F])[C@@H](CO)O2)c(=O)[nH]c1=O [[^18F]FLT, 3′-deoxy-3′-[^18F] fluorothymidine] | tumor sites were targeted |  | 
C=C(CC)C(=O)c1ccc(OCC(=O)NCCCCF)c(Cl)c1Cl [FBuEA, fluorobutyl ethacrynic amide] |  | 6.02 µM and 6 µM | 17.5 µM
